Source: ChEMBL document CHEMBL5335782, “Discovery of new imidazotetrazinones with potential to overcome tumor resistance” (Eur J Med Chem, 2023)
The source made the active and inactive calls. No cut-off for these calls is given here.

Columns and labels:
[1] = Antiproliferative activity against human U373V cells assessed as inhibition of cell growth measured […] by MTT assay; format: functional
Procedure, shortened: (§1)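 Cells seeded at 6.5×10^2/well, left overnight, then exposed to vehicle or agent (n = 4-8; final 0.5–1000 μM; DMSO stocks of 50 or 10 mM diluted in medium). MTT read at time of addition and after 6 days at 37 °C, 5% CO₂. MTT 0.4 mg/mL for 4 h, formazan taken up in DMSO, A550. GI50 from non-linear regression; mean ± SD of >3 experiments.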

[2] = tested on: HCT-116; assay: Antiproliferative activity against MMR-deficient human HCT-116 cells assessed as inhibition of cell growth measured after […] by MTT assay; format: functional; procedure, shortened: as §1
[3] = Antiproliferative activity against MGMT-expressing human U373M cells assessed as inhibition of cell growth measured after […] by MTT assay; format: functional; procedure, shortened: as §1
[4] = Cytotoxicity against human MRC5 cells assessed as inhibition of cell growth measured after 7 days by MTT assay; format: toxicity, cell-based; details: time 7 day; procedure, shortened: as §1
[5] = Permeability of the compound assessed as drug recovery measured after 6 hrs by PAMPA assay; format: ADME; details: read-out: Drug recovery
Procedure, shortened: (§2)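 PAMPA passive-diffusion assay run as contract research under the provider's protocols, with control compounds. After 6 h incubation, permeability (Pe) and percentage recovery determined.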

[6] = Half life in rat liver microsomes in presence of NADPH; format: ADME, Microsome
[7] = Half life in human plasma; format: ADME, cell-free
[8] = Intrinsic clearance in rat liver microsomes in presence of NADPH; format: ADME, Microsome; details: read-out: CLH
[9] = Half life in rat liver microsomes in absence of NADPH; format: ADME, Microsome
[10] = Half life in human liver microsomes in presence of NADPH; format: ADME, Microsome
[11] = Half life in human liver microsomes in absence of NADPH; format: ADME, Microsome
[12] = Stability of the compound in phosphate buffered saline at pH 7.4 by 1H NMR spectroscopy; format: physicochemical; details: buffer
Procedure, shortened: (§3)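 Half-life followed by ¹H NMR spectroscopy in phosphate buffers at pH 7.4 or 5.5.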

[13] = Half life of the compound in phosphate buffered saline at pH 5 by LC-MS analysis; format: physicochemical
Procedure, shortened: (§4)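 Half-life in phosphate buffers at pH 5, 6.8 or 7.4 followed by LC-MS; mean of two independent experiments.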

[14] = Half life of the compound in phosphate buffered saline at pH 6.8 by LC-MS analysis; format: physicochemical; procedure, shortened: as §4
[15] = Half life of the compound in phosphate buffered saline at pH 7.4 by LC-MS analysis; format: physicochemical; procedure, shortened: as §4
[16] = Half life of the compound in phosphate buffered saline at pH 7.4 by 1H NMR spectroscopic analysis; format: physicochemical; procedure, shortened: as §3
[17] = Stability of the compound in phosphate buffered saline at pH 5.5 by 1H NMR spectroscopy; format: physicochemical; details: buffer; procedure, shortened: as §3
[18] = Intrinsic clearance in human liver microsomes in absence of NADPH; format: ADME, Microsome; details: read-out: CLH
[19] = Ratio of permeability across dog MDCK cells transfected with MDR1 to permeability across wild type dog MDCK cells; format: ADME, cell-based, Canis lupus familiaris
[20] = Intrinsic clearance in rat liver microsomes in absence of NADPH; format: ADME, Microsome; details: read-out: CLH
[21] = Half life in rat plasma; format: ADME, cell-free
[22] = Intrinsic clearance in human liver microsomes in presence of NADPH; format: ADME, Microsome; details: read-out: CLH
[23] = Permeability of the compound measured after 6 hrs by PAMPA assay; format: ADME; details: read-out: permeability; procedure, shortened: as §2
[24] = Half life of the compound in phosphate buffered saline at pH 5.5 by 1H NMR spectroscopic analysis; format: physicochemical; procedure, shortened: as §3
[25] = tested on: U373V; assay: Induction of cell cycle arrest in human U373V cells assessed as accumulation of cells at S phase at 100 uM measured after 120 hrs by propidium iodide staining based flow cytometry; format: functional
[26] = tested on: HCT-116; assay: Induction of cell cycle arrest in MMR-deficient human HCT-116 cells assessed as loss of cell cycle integrity at 100 uM measured after 120 hrs by propidium iodide staining based flow cytometry; format: functional
[27] = tested on: U373M; assay: Induction of cell cycle arrest in MGMT-expressing human U373M cells assessed as accumulation of cells at S phase at 100 uM measured after 120 hrs by propidium iodide staining based flow cytometry; format: functional
[28] = tested on: U373V; assay: Induction of cell cycle arrest in human U373V cells assessed as accumulation of cells at G2/M phase at 100 uM measured after 120 hrs by propidium iodide staining based flow cytometry; format: functional
[29] = Drug metabolism in phosphate buffered saline assessed as half life of 5-(3-(prop-2-yn-1-yl)triaz-2-en-1-yl)-1H-imidazole-4-carboxamide at pH 7.4 by 1HNMR spectroscopy; format: ADME; details: buffer
[30] = tested on: U373V; assay: Induction of cell cycle arrest in human U373V cells assessed as accumulation of cells at sub-G1 phase at 100 uM measured after 120 hrs by propidium iodide staining based flow cytometry; format: functional
[31] = Drug metabolism in phosphate buffered saline assessed as Tmax of 5-(3-(prop-2-yn-1-yl)triaz-2-en-1-yl)-1H-imidazole-4-carboxamide at pH 7.4 by 1HNMR spectroscopy; format: ADME; details: buffer
[32] = tested on: U373M; assay: Induction of cell cycle arrest in MGMT-expressing human U373M cells assessed as accumulation of cells at sub-G1 phase at 100 uM measured after 120 hrs by propidium iodide staining based flow cytometry; format: functional
[33] = tested on: HCT-116; assay: Induction of cell cycle arrest in MMR-deficient human HCT-116 cells assessed as accumulation of cells at sub-G1 phase at 100 uM measured after 120 hrs by propidium iodide staining based flow cytometry (Rvb ~5%); format: functional
[34] = Induction of cell cycle arrest in MGMT-expressing human U373M cells assessed as accumulation of cells at G2/M phase at 100 uM measured after 120 hrs by propidium iodide staining based flow cytometry (Rvb ~ 15%); format: functional

C#CCn1nnc2c(-c3ncc(C)s3)ncn2c1=O
GI50 [1]: 6.84 µM | GI50 [2]: 4.6 µM | GI50 [3]: 3.99 µM

C#CCn1nnc2c(-c3nc(C)cs3)ncn2c1=O
GI50 at 168 h [4]: 25 µM | recovery at 6 h [5]: 18.5% | half-life [6]: 20.4 min | half-life [7]: 2.97 min | microsomal CLint [8]: 68.5 µL/min/mg | half-life [9]: 94.3 min | GI50 [1]: 8.45 µM | half-life [10]: 14.2 min | half-life [11]: 76.3 min | Stability [12]: Stable | half-life [13]: > 480 min | half-life [14]: 214 min | half-life [15]: 169 min | half-life [16]: 88 min | Stability [17]: Stable | microsomal CLint [18]: 18.6 µL/min/mg | Ratio [19]: 1.16 | microsomal CLint [20]: 14.7 µL/min/mg | half-life [21]: 3.54 min | GI50 [2]: 7.04 µM | microsomal CLint [22]: 97.8 µL/min/mg | Papp at 6 h [23]: 3.68 ×10⁻⁶ cm/s | GI50 [3]: 7.44 µM | half-life [24]: 7.2 min

C#CCn1nnc2c(-c3nc(C(C)(C)C)cs3)ncn2c1=O
GI50 [1]: 27.3 µM | GI50 [2]: 25.1 µM | GI50 [3]: 19.2 µM

C#CCn1nnc2c(-c3nc(C4CC4)cs3)ncn2c1=O
GI50 [1]: 27.1 µM | GI50 [2]: 27.7 µM | GI50 [3]: 25.8 µM

C#CCn1nnc2c(-c3nc(-c4ccc(F)cc4)cs3)ncn2c1=O
GI50 [1]: 27.9 µM | GI50 [2]: 27.6 µM | GI50 [3]: 19.7 µM

C#CCn1nnc2c(C(N)=O)ncn2c1=O
recovery at 6 h [5]: 6.9% | half-life [6]: 39.3 min | half-life [7]: 14.5 min | Activity [25]: Active | Activity [26]: Active | microsomal CLint [8]: 35.5 µL/min/mg | half-life [9]: 48.7 min | GI50 [1]: 30 µM | half-life [10]: 77.8 min | Activity [27]: Active | Activity [28]: Active | half-life [11]: 55.1 min | half-life [13]: > 480 min | half-life [14]: 232 min | half-life [15]: 115 min | half-life [16]: 49 min | microsomal CLint [18]: 25.2 µL/min/mg | Ratio [19]: 0.93 | microsomal CLint [20]: 29.2 µL/min/mg | half-life [21]: 25.9 min | t1/2 [29]: 270 min | Activity [30]: Active | Tmax [31]: 120 min | Activity [32]: Active | Activity [33]: 96% | GI50 [2]: 28.1 µM | microsomal CLint [22]: 18.1 µL/min/mg | Papp at 6 h [23]: 1.38 ×10⁻⁶ cm/s | GI50 [3]: 26.6 µM | Activity [34]: 33%

C#CCn1nnc2c(-c3nc(C4CCCC4)cs3)ncn2c1=O
GI50 [1]: 23.7 µM | GI50 [2]: 19.2 µM | GI50 [3]: 11.8 µM

C#CCN/N=N/c1[nH]cnc1-c1nccs1
GI50 [1]: 7.51 µM | GI50 [2]: 5.97 µM | GI50 [3]: 5.81 µM

C#CCn1nnc2c(-c3nc(C(=C)C)cs3)ncn2c1=O
GI50 [1]: 18.7 µM | GI50 [2]: 16.7 µM | GI50 [3]: 14.2 µM

C#CCn1nnc2c(-c3nc(CO)cs3)ncn2c1=O
GI50 [1]: 24.4 µM | GI50 [2]: 17.8 µM | GI50 [3]: 14.8 µM
